We go through three compounds from PMC6900553 (Acta Pharmaceutica Sinica. B, 2019).

Data set [1] is described as follows: Caco-2 cell permeability assay. Particulars: human.
A short description of data set [2]: Metabolic stability in mouse liver microsomes. It is filed as in vitro ADME. Particulars: pH 7.4. The method in brief:
(§1)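 Liver microsomes were incubated in PBS pH 7.4 at 37 °C with test compound at 1 μmol/L final (1.5 μmol/L in the microsome pre-mix, 0.75 mg/mL microsomes). The reaction was started with NADPH (6 mmol/L stock). Samples at 0, 5, 15, 30 and 45 min were quenched with acetonitrile containing internal standard, vortexed, centrifuged and analysed by LC–MS/MS. Results were expressed as % parent remaining, giving t1/2.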
For orientation: Liver microsomes are vesicles of endoplasmic reticulum, rich in cytochrome P450 enzymes.

Data set [3] can be described thus: Metabolic stability in monkey liver microsomes. It is filed as in vitro ADME. Particulars: pH 7.4. The method in brief:
as §1

Data set [4] in a line: Pharmacokinetic study in rats. It is filed as in vivo. The following applies: Sprague-Dawley, rat, plasma; for AUC: mean ± SD, n = 3.
In data set [5] the test system is A431 human tumor xenografts. The experiment in a line: A431 human tumor xenograft study in nude mice. It is filed as in vivo. Particulars: A431 xenograft tumor tissue protein, Western blot. The essentials:
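Athymic BALB/c nude mice, 4–6 weeks old, were implanted s.c. at one site with 1.5 × 10^7 A431 cells under anaesthesia. At 100–200 mm3, mice were randomised into four groups. Saline vehicle (0.1 mL/10 g) or test compound at 10 or 40 mg/kg was given i.g. daily for 27 days. Caliper tumour size and body weight were recorded every 2 days. Excised tumours were weighed, RIPA-extracted and Western blotted; mean ± SD, n = 3.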
On the technique in general: In xenograft studies the graft and the host belong to different species.

Data set [6] in a line: Metabolic stability in rat liver microsomes. The format is in vitro ADME. The following applies: pH 7.4. The method in brief: as §1
The nature of data set [7]: Metabolic stability in dog liver microsomes. Particulars: pH 7.4. The format is in vitro ADME. The essentials:
as §1

Consider `CC[C@H]1OC(=O)[C@H](C)[C@@H](O[C@H]2C[C@@](C)(OC)[C@@H](O)[C@H](C)O2)[C@H](C)[C@@H](O[C@@H]2O[C@H](C)C[C@H](N(C)C)[C@H]2O)[C@](C)(O)C[C@@H](C)C(=O)[C@H](C)[C@@H](O)[C@]1(C)O` [Erythromycin], for which, in data set [1], the Papp A→B at 90 min, 10 μmol/L amounted to 0.09 ± 0.03 ×10⁻⁶ cm/s; the apparent permeability from basolateral to apical (Papp B→A) at 90 min, 10 μmol/L was 22.18 ± 0.02 ×10⁻⁶ cm/s; the efflux ratio at 90 min, 10 μmol/L is 240.

With `COc1cc2ncnc(Nc3ccc(F)c(Cl)c3)c2cc1OCCCN1CCOCC1` [Gefitinib], the half-life at 1 μmol/L in data set [2] came to 8.38 min; in data set [3] it was 4.66 min; in data set [6], 21.2 min; in data set [7] it was 34.5 min. Moreover, in data set [1], the apical-to-basolateral permeability (Papp A→B) at 90 min, 10 μmol/L was found to be 8.37 ± 0.01 ×10⁻⁶ cm/s. Also, the Papp B→A at 90 min, 10 μmol/L in data set [1] is 15.52 ± 0.02 ×10⁻⁶ cm/s. Also, in data set [4] (iv, 10 mg/kg), the mean residence time (MRT inf) amounted to 272 ± 11.4 min. The exposure (AUC) is 7800 ± 1460 ng·h/mL in data set [4] (iv, 10 mg/kg, AUCINF_plasma, i.v. 10 mg/kg); 7720 ± 1430 ng·h/mL in data set [4] (iv, 10 mg/kg, AUClast_plasma, i.v. 10 mg/kg); 20800 ng·h/mL in data set [4] (po, 40 mg/kg, AUCINF_plasma, p.o. 40 mg/kg); 20500 ng·h/mL in data set [4] (po, 40 mg/kg, AUClast_plasma, p.o. 40 mg/kg). In addition, the bioavailability in data set [4] (oral, 40 mg/kg) was determined as 66.5 ± 22.8%. In addition, in data set [4] (po, 40 mg/kg), the highest concentration (Cmax) was 1480 ± 395 ng/mL. In addition, in data set [4] (po, 40 mg/kg), the Tmax worked out at 260 ± 173 min. Also, the half-life in data set [4] (po, 40 mg/kg) is 231 ± 21 min. For the same compound, the “p-EGFR and p-AKT in tumor extracts” value in data set [5] is “clearly inhibited”.

`COCCc1ccc(OCC(O)CNC(C)C)cc1` (stereo not shown) [Metoprolol]: in data set [1], the Papp A→B at 90 min, 10 μmol/L came out at 40.04 ± 0.05 ×10⁻⁶ cm/s; the Papp B→A at 90 min, 10 μmol/L amounted to 30.92 ± 0.03 ×10⁻⁶ cm/s; the efflux ratio at 90 min, 10 μmol/L was found to be 0.77.

Broadly, the Papp A→B is the apparent permeability from the apical to the basolateral side of a cell layer. As a reminder, the Papp B→A is the apparent permeability from the basolateral to the apical side of a cell layer. The efflux ratio is a quotient of directional permeabilities that is used to spot active efflux. A word on the half-life: it is the time needed for the level to fall by half in the phase considered. One may read the MRT inf as the average time that molecules of a dose stay in the body. The term AUC denotes concentration integrated over time. Usually bioavailability stands for the share of a dose that reaches the circulation, judged against a reference dose that is usually intravenous. Broadly, the Cmax is the peak of the concentration-time curve. As a reminder, the Tmax is the time from dosing to the highest level.
